Assay results: ChEMBL document CHEMBL1124378, “Synthesis and pharmacological evaluation of a series of 4-piperazinylpyrazolo[3,4-b]- and -[4,3-b][1,5]benzodiazepines as potential anxiolytics” (J Med Chem, 1989)

Experiments:
Mus musculus [1] = assay: Dose below which no catalepsy was observed at any time period (following p.o. dosing); type: functional
Method in brief: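 CFW mice (21-23 g), three per group, dosed orally in water or 0.5% carboxymethylcellulose. Checked at 0.25, 2.5 and 5.0 h for holding one hind limb on a 2-cm rubber bung and staying on a vertical grid, judged against a control by a trained observer.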

Mus musculus [2] = assay: Compound administered perorally was evaluated for the hypothermia (rectal temperature) in mice; type: functional
Method in brief: (§1)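 Groups of three CFW mice (21-23 g) received oral compound in water or 0.5% carboxymethylcellulose. Rectal temperature was taken at 0.25, 2.5 and 5.0 h. Mean change from the group's initial mean was summed over the three times. Hypothermia scored if the summed reduction was >4 °C.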

[3] = target: Muscarinic acetylcholine receptor; assay: Compound was evaluated for the inhibition of [3H]QNB binding to Muscarinic acetylcholine receptor from male Olac rat brain.
Rattus norvegicus [4] = assay: Rotarod response in rat to assess muscular incoordination (following p.o. dosing); type: functional
Method in brief: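 Male Olac-Wistar rats (140-150 g), five per group, fed ad libitum, dosed orally. Tested 1 and 2 h later on a horizontal rod (2 rpm, 32 mm diameter), maximum 30 s. Mean time compared with vehicle controls by Mann-Whitney U test, significant at p < 0.05.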

Rattus norvegicus [5] = assay: Compound administered perorally was evaluated for the conditioned avoidance response in rats; type: functional
Method in brief: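 Olac-Wistar rats (120-130 g) trained to cross a shuttle box on a 5-s buzzer, with mild shock if no response within 1 s after it ends. Only high-responders used. Groups of five were dosed orally in water or 0.5% carboxymethylcellulose 1 h 50 min before testing. After 10-min habituation they were tested 20 min. Blockade = shocks as % of stimuli presented.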

[6] = target: D(2) dopamine receptor (Bos taurus) (UniProt P20288); assay: Inhibition of [3H]spiperone binding to Dopamine receptor D2 from calf caudate
Mus musculus [7] = assay: Compound administered perorally was evaluated for the hypothermia (rectal temperature ) in mice; type: functional; method in brief: as §1
Rattus norvegicus [8] = species on record: Rattus norvegicus; assay: Compound behavior in rat; type: functional; set-up: unit not given here
Method in brief: (§2)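 Olac-Wistar rats (180-190 g), eight per group, dosed orally, front paws placed on a 1.5-cm rod 7 cm above the table. Tested at 0.5, 1, 1.5, 2, 3, 4 and 5 h, up to 20 min hold. Each animal's maximum score (0-5 by time held) was summed, giving a group maximum of 40.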

[9] = target: Muscarinic acetylcholine receptor; assay: Inhibition of [3H]QNB binding to muscarinic cholinergic receptor from male Olac rat brain.
[10] = target: D(2) dopamine receptor (Bos taurus) (UniProt P20288); assay: Inhibition of [3H]spiperone binding to dopamine receptor D2 from calf caudate
Rattus norvegicus [11] = species on record: Rattus norvegicus; assay: compound behavior in rat; type: functional; set-up: unit not given here; method in brief: as §2
Rattus norvegicus [12] = assay: The compound was evaluated for the anticonflict behavior in male wistar rats as rate of responses (conflic) following dose of 20 mg/kg po; type: functional; set-up: unit: responses/min
Method in brief: (§3)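 Male Wistar rats on 23-h food deprivation, water ad libitum, trained to lever-press for food on continuous reinforcement until stable. Compound or vehicle given orally in randomized sequence 60 min before testing. Responses/min were recorded in reward, timeout and conflict components. Differences from control were tested by Wilcoxon test.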

Rattus norvegicus [13] = assay: The compound was evaluated for the anticonflict behavior in male wistar rats as rate of responses (conflict) following dose of 0 mg/kg po; type: functional; set-up: unit: responses/min; method in brief: as §3
Rattus norvegicus [14] = assay: The compound was evaluated for the anticonflict behavior in male wistar rats as rate of responses (conflict) following dose of 10 mg/kg po; type: functional; set-up: unit: responses/min; method in brief: as §3
Rattus norvegicus [15] = assay: The compound was evaluated for the anticonflict behavior in male wistar rats as rate of responses (conflict) following dose of 2.5 mg/kg po; type: functional; method in brief: as §3
Rattus norvegicus [16] = assay: The compound was evaluated for the anticonflict behavior in male wistar rats as rate of responses (conflict) following dose of 5.0 mg/kg po; type: functional; set-up: unit: responses/min; method in brief: as §3
Rattus norvegicus [17] = assay: The compound was evaluated for the anticonflict behavior in male wistar rats as rate of responses (reward) following dose of 0 mg/kg po; type: functional; set-up: unit: responses/min; method in brief: as §3
Rattus norvegicus [18] = assay: The compound was evaluated for the anticonflict behavior in male wistar rats as rate of responses (reward) following dose of 10 mg/kg po; type: functional; set-up: unit: responses/min; method in brief: as §3
Rattus norvegicus [19] = assay: The compound was evaluated for the anticonflict behavior in male wistar rats as rate of responses (reward) following dose of 2.5 mg/kg po; type: functional; method in brief: as §3
Rattus norvegicus [20] = assay: The compound was evaluated for the anticonflict behavior in male wistar rats as rate of responses (reward) following dose of 20 mg/kg po; type: functional; set-up: unit: responses/min; method in brief: as §3
Rattus norvegicus [21] = assay: The compound was evaluated for the anticonflict behavior in male wistar rats as rate of responses (reward) following dose of 5.0 mg/kg po; type: functional; set-up: unit: responses/min; method in brief: as §3
Rattus norvegicus [22] = assay: The compound was evaluated for the anticonflict behavior in male wistar rats as rate of responses (timeout) following dose of 0 mg/kg po; type: functional; method in brief: as §3
Rattus norvegicus [23] = assay: The compound was evaluated for the anticonflict behavior in male wistar rats as rate of responses (timeout) following dose of 10 mg/kg po; type: functional; set-up: unit: responses/min; method in brief: as §3
Rattus norvegicus [24] = assay: The compound was evaluated for the anticonflict behavior in male wistar rats as rate of responses (timeout) following dose of 2.5 mg/kg po; type: functional; method in brief: as §3
Rattus norvegicus [25] = assay: The compound was evaluated for the anticonflict behavior in male wistar rats as rate of responses (timeout) following dose of 20 mg/kg po; type: functional; set-up: unit: responses/min; method in brief: as §3
Rattus norvegicus [26] = assay: The compound was evaluated for the anticonflict behavior in male wistar rats as rate of responses (timeout) following dose of 5.0 mg/kg po; type: functional; set-up: unit: responses/min; method in brief: as §3

SMILES	EDmin (Mus musculus [1]) [mg/kg]	EDmin (Mus musculus [2]) [mg/kg]	IC50 [3] [µM]	ED (Rattus norvegicus [4]) [mg/kg]	ED (Rattus norvegicus [5]) [mg/kg]	IC50 [6] [µM]	EDmin (Mus musculus [7]) [mg/kg]	IC50 [9] [µM]	IC50 [10] [µM]	other results
Cc1nn(C)c2c1Nc1ccc(F)cc1N=C2N1CCN(C)CC1	>200	>200	> 100	>50	>50	> 10	–	–	–	–
CC(C)n1cc2c(n1)Nc1ccc(F)cc1N=C2N1CCN(C)CC1	200	–	7.2	40	25	1.1	50	–	–	Activity (Rattus norvegicus [8]): >50
CN1CCN(C2=Nc3ccccc3Nc3nn(C)cc32)CC1	200	–	38	>50	>50	6.3	50	–	–	Activity (Rattus norvegicus [8]): 50
Cn1cc2c(n1)Nc1ccc(F)cc1N=C2N1CCNCC1	>400	–	> 10	>50	>50	5.2	200	–	–	–
CCCn1cc2c(n1)Nc1ccc(F)cc1N=C2N1CCN(C)CC1	200	–	16	50	40	0.18	25	–	–	Activity (Rattus norvegicus [8]): >50
CN1CCN(C2=Nc3cc(Cl)c(Cl)cc3Nc3nn(C)cc32)CC1	50	–	> 1	>50	>20	> 10	25	–	–	–
CN1CCN(C2=Nc3cc(F)ccc3Nc3nn(C)c(-c4ccccc4)c32)CC1	>400	200	–	>50	>50	–	–	> 100	2.1	–
Cn1cc2c(n1)Nc1ccc(F)cc1N=C2N1CC[N+](C)([O-])CC1	100	50	–	>50	>50	–	–	> 1	> 10	–
CN1CCN(C2=Nc3cc(F)ccc3Nc3nn(Cc4ccccc4)cc32)CC1	>400	100	–	>50	50	–	–	> 100	0.4	–
CCCCCCCCCCn1cc2c(n1)Nc1ccc(Cl)cc1N=C2N1CCN(C)CC1	>400	–	> 10	>50	>50	2.5	>400	–	–	–
CCn1cc2c(n1)Nc1ccc(Cl)cc1N=C2N1CCN(C)CC1	>400	6.25	–	20	>15	–	–	> 1	0.34	–
CN1CCN(C2=Nc3ccccc3Nc3c2cnn3C)CC1	>400	–	> 100	>50	>50	1500	>400	–	–	Activity (Rattus norvegicus [8]): >50
CCCCCCn1cc2c(n1)Nc1ccc(F)cc1N=C2N1CCN(C)CC1.Cl	>400	100	–	>50	>50	–	–	18	0.7	Activity (Rattus norvegicus [11]): >50
CC(C)Cn1cc2c(n1)Nc1ccc(Cl)cc1N=C2N1CCN(C)CC1	200	50	–	>50	>50	–	–	> 10	3.3	–
CN1CCN(C2=Nc3cc(F)ccc3Nc3nn(-c4ccccc4)cc32)CC1	>200	>200	–	>50	50	2.6	–	> 10	–	–
CN1CCN(C2=Nc3cc(Br)ccc3Nc3nn(C)cc32)CC1	25	12.5	> 10	>10	>5	0.68	–	–	–	Activity (Rattus norvegicus [12]): 4.1; Activity (Rattus norvegicus [13]): 0.5; Activity (Rattus norvegicus [14]): 5; Activity (Rattus norvegicus [15]): 2.2; Activity (Rattus norvegicus [16]): 2.6; Activity (Rattus norvegicus [17]): 18.7; Activity (Rattus norvegicus [18]): 23; Activity (Rattus norvegicus [19]): 21.9; Activity (Rattus norvegicus [20]): 14.1; Activity (Rattus norvegicus [21]): 22.1; Activity (Rattus norvegicus [22]): 2; Activity (Rattus norvegicus [23]): 8; Activity (Rattus norvegicus [24]): 2.1; Activity (Rattus norvegicus [25]): 4.4; Activity (Rattus norvegicus [26]): 6
CCn1cc2c(n1)Nc1ccc(F)cc1N=C2N1CCN(C)CC1	>400	6	–	>40	50	–	–	14	3.3	Activity (Rattus norvegicus [11]): 50
Cc1c2c(nn1C)Nc1ccc(F)cc1N=C2N1CCN(C)CC1	200	25	–	>50	>50	–	–	3.2	97	Activity (Rattus norvegicus [11]): 50
CN1CCN(C2=Nc3ccc(F)cc3Nc3nn(C)cc32)CC1	100	1.6	–	>40	>20	–	–	43	2.6	Activity (Rattus norvegicus [11]): >50
CN1CCN(C2=Nc3cc(Cl)ccc3Nc3nn(C4CCCC4)cc32)CC1	>400	50	–	>50	50	–	–	> 10	0.14	–
Cc1ccc2c(c1)Nc1nn(C)cc1C(N1CCN(C)CC1)=N2	>400	200	> 100	>50	>50	5.6	–	–	–	Activity (Rattus norvegicus [8]): >50
CN1CCN(C2=Nc3cc(F)c(F)cc3Nc3nn(C)cc32)CC1	>200	25	–	>50	50	–	–	21	0.76	–
CNC1=Nc2ccc(Cl)cc2C(c2ccccc2)=[N+]([O-])C1 [CHLORDIAZEPOXIDE]	–	–	–	–	–	–	–	–	–	Activity (Rattus norvegicus [12]): 3.3; Activity (Rattus norvegicus [13]): 0.6; Activity (Rattus norvegicus [14]): 4.2; Activity (Rattus norvegicus [16]): 1.9; Activity (Rattus norvegicus [17]): 70.2; Activity (Rattus norvegicus [18]): 68.8; Activity (Rattus norvegicus [20]): 54.3; Activity (Rattus norvegicus [21]): 70.8; Activity (Rattus norvegicus [22]): 1.4; Activity (Rattus norvegicus [23]): 3.4; Activity (Rattus norvegicus [25]): 3.7; Activity (Rattus norvegicus [26]): 2.2
CN1CCN(C2=Nc3cc(Cl)ccc3Nc3ccccc32)CC1 [CLOZAPINE]	100	–	–	40	30	–	50	–	–	Activity (Rattus norvegicus [8]): 80
Cc1cc2c(s1)Nc1ccc(F)cc1N=C2N1CCN(C)CC1 [FLUMEZAPINE]	6.25	1.6	–	10	5	–	–	–	–	Activity (Rattus norvegicus [11]): 20
